HTR5A inv ctr: counter-screen for OPRM1-OPRD1 inverse agonists: human HTR5A inverse agonism; HTR5A cell line, luminescence; inhibition, % at 9.3 µM; actives 0.083% (n = 340,000); in the data active = inhibition mostly above about 23%, no sharp cut-off; inactive = mostly below about 18%
HTR5A ag: counter-screen for OPRM1-OPRD1 agonists: human HTR5A agonism; P47898; HTR5A agonist assay, luminescence, cell-based; activation, % at 9.3 µM; actives 0.61% (n = 340,000); AID 504692; in the data active = activation mostly above about 9.5%, no sharp cut-off; inactive = mostly below about 7.6%
MOR-DOR inv ag: mu-delta opioid heterodimer inverse agonism. cell-based MOR-DOR heterodimer luminescence. inhibition, % at 9.3 µM. actives 0.21% (n = 340,000). AID 504357; in the data active = inhibition above about 22%, passing the limit was not always enough
Target sequence (P35372 whole entry, looked up): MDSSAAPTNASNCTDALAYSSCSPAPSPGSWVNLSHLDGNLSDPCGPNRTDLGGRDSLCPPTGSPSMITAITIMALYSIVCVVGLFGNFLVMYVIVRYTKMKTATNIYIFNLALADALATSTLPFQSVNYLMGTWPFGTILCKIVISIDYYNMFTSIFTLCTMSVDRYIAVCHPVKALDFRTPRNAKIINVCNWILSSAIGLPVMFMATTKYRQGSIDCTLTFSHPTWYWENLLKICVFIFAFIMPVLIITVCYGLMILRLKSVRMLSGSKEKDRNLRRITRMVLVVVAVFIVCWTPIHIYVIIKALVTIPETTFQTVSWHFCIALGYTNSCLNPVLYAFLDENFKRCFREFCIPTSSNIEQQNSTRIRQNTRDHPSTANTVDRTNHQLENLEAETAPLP
Target sequence (P41143 whole entry, looked up): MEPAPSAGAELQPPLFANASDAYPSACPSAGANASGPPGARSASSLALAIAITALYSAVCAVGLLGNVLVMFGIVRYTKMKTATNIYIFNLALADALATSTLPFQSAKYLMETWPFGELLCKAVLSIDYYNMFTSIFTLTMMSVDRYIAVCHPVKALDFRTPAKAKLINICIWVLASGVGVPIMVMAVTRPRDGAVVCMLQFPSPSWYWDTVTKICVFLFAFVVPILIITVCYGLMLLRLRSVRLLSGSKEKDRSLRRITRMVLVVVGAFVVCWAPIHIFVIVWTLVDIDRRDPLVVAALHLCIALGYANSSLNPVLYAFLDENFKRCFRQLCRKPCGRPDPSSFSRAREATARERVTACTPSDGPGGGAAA
Lipid droplet: modulators of hepatic lipid droplet formation. AML12 mouse hepatocytes, oleate lipid droplets, BODIPY imaging. inhibition, % at 6.5 µM. actives 0.4% (n = 240,000). AID 1656;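 active = lipid droplet intensity inhibited by at least 50%, with more than 500 cells counted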
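material = mouse AML12 hepatocyte cell line, fixed after treatment | also added = 100 µM oleic acid challenge | doses = compound at 6.5 µM only | schedule = overnight exposure | technique = Image-based BODIPY and DAPI two-channel analysis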
MOR-DOR ag-1: agonists of human mu-delta opioid receptor heterodimerization | actives 0.3% (n = 340,000) | activation, % at 9.3 µM | cells, OPRM1-OPRD1 heterodimerization, luminescence | P35372+P41143
MOR-DOR ag-2: counter-screen for HTR5A agonists: OPRM1-OPRD1 heterodimerization agonism | shares compounds with HTR5A ag | U2OS counter-screen cells, complementation luminescence, 3 h | activation, % at 9.3 µM | actives 13% (n = 800)
HTR5A ag confirm: HTR5A (human) agonism, confirmation | shares compounds with HTR5A ag | HTR5A agonist cell assay, luminescence | activation, % at 9.3 µM | actives 17% (n = 800) | AID 504915; in the data active = activation above about 17%
Each line names hits and unclear results; the compound was inactive in the other large screens (follow-up assays come after a bar, where shown); ! = a repeat was not active. Hits are enriched below; roughly 1.4% of the tested compounds scored in any of these assays. Rule as the data show it, unless noted: active = activation above about 18%; inactive = the rest.

Cc1cccc(NC(=O)N2CCC(NC(=O)C3CCCCC3)CC2)c1	HTR5A ag 17 | MOR-DOR ag-2 inactive | HTR5A ag confirm inactive
CCOC(=O)C1=C(C)N=c2s/c(=C3/C(=O)Nc4ccccc43)c(=O)n2C1c1ccc(C)cc1 (stereo not given)	none
O=C(CN1C(=O)C2C3C=CC(C3)C2C1=O)OCC(=O)c1ccc(Cl)cc1 (stereo not given)	none
O=c1oc(CCCO)cc2ccccc12	none (no result: Lipid droplet)
CCC(=O)NN1CCN(c2ccncc2S(=O)(=O)N2CCCCC2)CC1	none
COc1ccc(Cl)cc1NC(=O)NCc1ccccn1	HTR5A ag 17 | MOR-DOR ag-2 inactive | HTR5A ag confirm inactive
Cc1ccc2nc3c(c(Nc4ccc5c(c4)OCCO5)c2c1)CCC3	HTR5A ag 41 | MOR-DOR ag-2 inactive | HTR5A ag confirm 60
Cc1cc(-c2ccccc2C(=O)NC2CCCCC2)on1	HTR5A ag 14.6 | MOR-DOR ag-2 inactive | HTR5A ag confirm inactive
CC(OC(=O)c1ccco1)C(=O)Nc1ccc(C(F)(F)F)cc1 (stereo not given)	HTR5A ag 19.8 (no result: Lipid droplet) | MOR-DOR ag-2 inactive | HTR5A ag confirm inactive
Cc1cccc(/C=N/NC(=O)c2ccc(NC(=O)c3ccc(Cl)cc3)cc2)n1	none
CCn1nc(C)c(/C=N/NC(=O)c2nc3nc(C)cc(C)n3n2)c1C	HTR5A ag 16 | MOR-DOR ag-2 inactive | HTR5A ag confirm inactive
O=C1CC2(CCN(C(=O)COc3ccc(Cl)cc3)CC2)Oc2ccccc21	none (no result: Lipid droplet)
CN(Cc1nccn1C)C(=O)c1ccc2nc(Cc3ccccc3F)oc2c1	none
COc1cc(NC(=O)NCC2CCN(Cc3ccccc3C)CC2)cc(OC)c1OC	none
CCn1cc(C(=O)N[C@H](C(=O)NCCN2CCOCC2)C(C)C)c(=O)c2cc3c(cc21)OCO3	none
O=S(=O)(c1cnc(Cl)c(Cl)c1)N1CCc2ccccc21	HTR5A ag 15.9 | MOR-DOR ag-2 121.4 | HTR5A ag confirm inactive
O=C(COc1ccccc1)Nc1ccc(-c2nnc(-c3ccco3)o2)cc1	HTR5A ag 16 (no result: Lipid droplet) | MOR-DOR ag-2 inactive | HTR5A ag confirm inactive
CCCCOc1ccc(OCCNC(=O)C2CCCN2C(=O)Nc2ccccc2)cc1 (stereo not given)	HTR5A ag 16.8 (no result: Lipid droplet) | MOR-DOR ag-2 inactive | HTR5A ag confirm inactive
Cc1ccc(CNC(=O)c2cnccn2)cc1	none
COc1ccc2c(c1)Cc1sc(NC(C)=O)nc1-2	HTR5A ag 15 | MOR-DOR ag-2 inactive | HTR5A ag confirm inactive
COc1ccc(NS(=O)(=O)c2cccc(C(=O)N3CCN(Cc4cc(OC)ccc4OC)CC3)c2)cc1	HTR5A ag 15 | MOR-DOR ag-2 135 | HTR5A ag confirm inactive
CCN(CC)/C(=N\S(=O)(=O)c1ccc(F)cc1)c1ccccc1	none
CC(=O)N1CCc2cc(S(=O)(=O)C(C)CC(=O)Nc3ccc(OC(F)(F)F)cc3)ccc21 (stereo not given)	none
Cc1cccc(/C=N/NC(=O)c2ccc(NC(=O)c3ccc(F)cc3)cc2)n1	HTR5A ag 21 | MOR-DOR ag-2 inactive | HTR5A ag confirm inactive
N/C(=N\OC(=O)CCCCCN1C(=O)c2ccccc2C1=O)c1ccccc1	none
C[C@@H]1CN(S(=O)C(C)(C)C)[C@@H](CCO)/C1=C\c1ccccc1 (stereo not given in full)	none (no result: Lipid droplet)
CCOC(=O)c1c(C)oc2c1c(C=NCCO)c(O)c1ccccc12	HTR5A ag 17 | MOR-DOR ag-2 inactive | HTR5A ag confirm inactive
COc1ccc(-c2cc(-c3c(O)c(OC)c4occc4c3OC)[nH]n2)cc1	HTR5A ag 15 | MOR-DOR ag-2 inactive | HTR5A ag confirm inactive
CCn1c(N2CCN(S(=O)(=O)c3ccc(OC)cc3)CC2)nc2ccccc21	HTR5A ag 18 | MOR-DOR ag-2 inactive | HTR5A ag confirm 37
O=C(O)CN1CCN(Cc2ccc(F)cc2Cl)C1=O	none
O=C1C=CC2(C=C1)O[C@H](Cc1ccccc1)[C@@H](Cc1ccccc1)O2	none (no result: Lipid droplet)
Cc1ccc2nc3c(c(Nc4ccc(O)cc4)c2c1)CCC3	none
Cc1c(CCOC(=O)C2C3CC4CC(C3)CC2C4)sc[n+]1CC(=O)c1ccc(Br)cc1 (stereo not given)	HTR5A ag 18! (no result: Lipid droplet) | MOR-DOR ag-2 inactive | HTR5A ag confirm inactive
CC(=O)Nc1ccc(-c2nnc(SCC(=O)Nc3ccc4c(c3)oc3ccccc34)n2C)cc1	none (no result: Lipid droplet)
CC(C)Oc1ccc(C(=O)Nc2ccc(N3CCCC3)cc2)cc1	HTR5A ag 16.9 | MOR-DOR ag-2 inactive | HTR5A ag confirm inactive
COc1ccc(CN2C3CCCC2CC(NC(=O)Nc2cccc(C)c2)C3)cc1 (stereo not given)	HTR5A ag 16.6 | MOR-DOR ag-2 inactive | HTR5A ag confirm inactive
COc1ccc(/C=N/n2c(N)c(S(=O)(=O)c3cccs3)c3nc4ccccc4nc32)cc1OC	none
CC[C@H](C)[C@H](NC(N)=O)C(=O)NCCc1ccc(Cl)cc1Cl	none (no result: HTR5A inv ctr, HTR5A ag, MOR-DOR inv ag, MOR-DOR ag-1)
Cc1ccc(-c2n[nH]c(=S)n2/N=C/C=C\c2ccccc2[N+](=O)[O-])cc1	none
CCOC(=O)C(C)N1N=C(/C=C/c2ccc(C)cc2)CCC1=O (stereo not given)	HTR5A ag 21 (no result: Lipid droplet) | MOR-DOR ag-2 inactive | HTR5A ag confirm inactive
COc1ccc(CN2C(=O)C(CC(C)C)Nc3ncnc(N4CCN(c5ccccn5)CC4)c32)cc1 (stereo not given)	none (no result: Lipid droplet)
O=C(ONC1=NCCCCC1)c1ccc(Cl)cc1	HTR5A ag 25.3 | MOR-DOR ag-2 inactive | HTR5A ag confirm inactive
COc1ccccc1C(CNC(=O)c1cccc(NS(=O)(=O)c2ccc(C)c(F)c2)c1)N1CCCC1 (stereo not given)	HTR5A ag 44.2 (no result: Lipid droplet) | MOR-DOR ag-2 inactive | HTR5A ag confirm 40.8
CC1=CC(C)(C)N2C(=O)C3(NCCc4c3[nH]c3ccccc43)c3cc(C)cc1c32 (stereo not given)	HTR5A ag 16.1 | MOR-DOR ag-2 32.2 | HTR5A ag confirm inactive
CC(=O)C1=C(C)NC(C)=C(C(C)=O)C1c1ccc(-c2ccccc2Cl)o1	HTR5A ag 23.1 (no result: Lipid droplet) | MOR-DOR ag-2 inactive | HTR5A ag confirm inactive
COc1ccc(C(=O)O/N=C(\N)Cc2ccc(Cl)cc2)cc1OC	HTR5A ag 25.2 (no result: Lipid droplet) | MOR-DOR ag-2 inactive | HTR5A ag confirm inactive
CCn1c(N2CCN(C(=O)C34CC5CC(CC(C5)C3)C4)CC2)nc2ccccc21	HTR5A ag 31 | MOR-DOR ag-2 159 | HTR5A ag confirm inactive
O=C(CN1CCCCC1)n1c2ccccc2c2ccccc21	HTR5A ag 24.1 | MOR-DOR ag-2 inactive | HTR5A ag confirm inactive
NS(=O)(=O)c1ccc(NC(=O)Cn2ncc3c2-c2ccccc2OC3)cc1	HTR5A ag 19 (no result: Lipid droplet) | MOR-DOR ag-2 inactive | HTR5A ag confirm inactive
O=C1c2cccc3c(O)ccc(c23)C(=O)N1Cc1ccccc1	HTR5A ag 17 | MOR-DOR ag-2 20 | HTR5A ag confirm inactive
CCc1ccccc1NC(=O)C(Cc1ccccc1)c1nn[nH]n1 (stereo not given)	none
COc1cccc(-c2csc(N3CCN(C(=S)Nc4ccccc4)CC3)n2)c1	HTR5A ag 22.2 (no result: Lipid droplet) | MOR-DOR ag-2 inactive | HTR5A ag confirm inactive
CCOC(=O)c1c(N)n(-c2ccc(N)cc2)c2nc3ccccc3nc12	none
O=c1ccc2[n+]([O-])c3ccc(O)cc3oc-2c1	none (no result: Lipid droplet)

Screening data: PubChem BioAssay, several laboratories
